{"data": "Assay results collected from several papers", "target": "Ephrin type-B receptor 1 (EPHB1, Homo sapiens, UniProt P54762)", "Sequence (P54762 18-984, as in one of the studies)": "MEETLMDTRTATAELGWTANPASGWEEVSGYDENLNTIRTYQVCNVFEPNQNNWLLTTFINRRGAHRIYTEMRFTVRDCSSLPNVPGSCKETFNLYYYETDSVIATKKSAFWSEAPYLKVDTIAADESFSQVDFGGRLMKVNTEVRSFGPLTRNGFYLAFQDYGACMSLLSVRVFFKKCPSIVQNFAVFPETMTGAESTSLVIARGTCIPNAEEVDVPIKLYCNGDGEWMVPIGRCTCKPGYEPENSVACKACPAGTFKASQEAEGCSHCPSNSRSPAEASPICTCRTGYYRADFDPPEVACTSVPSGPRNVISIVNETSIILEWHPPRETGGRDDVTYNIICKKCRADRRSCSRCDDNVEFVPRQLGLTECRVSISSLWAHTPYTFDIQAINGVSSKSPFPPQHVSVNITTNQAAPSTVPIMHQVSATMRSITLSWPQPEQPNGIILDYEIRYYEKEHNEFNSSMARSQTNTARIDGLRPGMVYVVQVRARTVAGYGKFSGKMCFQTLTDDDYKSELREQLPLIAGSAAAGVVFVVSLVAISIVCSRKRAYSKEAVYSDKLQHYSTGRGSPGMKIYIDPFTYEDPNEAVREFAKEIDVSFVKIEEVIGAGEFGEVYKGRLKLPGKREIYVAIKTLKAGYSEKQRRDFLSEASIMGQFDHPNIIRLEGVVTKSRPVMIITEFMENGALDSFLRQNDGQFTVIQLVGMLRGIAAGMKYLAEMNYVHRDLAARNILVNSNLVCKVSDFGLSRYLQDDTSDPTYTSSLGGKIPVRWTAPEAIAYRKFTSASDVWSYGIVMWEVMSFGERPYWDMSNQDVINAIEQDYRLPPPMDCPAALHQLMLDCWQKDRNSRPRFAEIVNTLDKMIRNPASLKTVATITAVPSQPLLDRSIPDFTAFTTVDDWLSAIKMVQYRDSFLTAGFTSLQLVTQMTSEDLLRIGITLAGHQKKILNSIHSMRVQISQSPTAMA", "note": "Protocols differ between the studies behind these lines."}
{"observed": "enzyme activity", "mode": "inhibitor", "tested at": "10 µM", "quantity": "remaining activity", "value": "96%", "SMILES": "FC(F)c1nc2ccccc2n1-c1nc(N2CCOCC2)nc(N2CCOCC2)n1"}
{"observed": "cell-free assay", "tested at": "20 µM", "quantity": "remaining signal", "value": "0%", "SMILES": "Nc1ncnc2occ(-c3ccc(NC(=O)Nc4cc(C(F)(F)F)ccc4F)cc3)c12"}
{"observed": "cell-free assay", "tested at": "10 µM", "quantity": "remaining signal", "value": "-1%", "SMILES": "Cc1ccc(NC(=O)c2ccc(C)c(C(F)(F)F)c2)cc1C#Cc1nn(C2CCC(O)CC2)c2ncnc(N)c12 (centres unmarked)"}
{"observed": "cell-free assay", "method": "competition with immobilised ligand", "tested at": "1 µM", "quantity": "remaining binding", "value": "100%", "SMILES": "O=C(Nc1ccc(Oc2ccc(F)cc2)cc1)N1CCc2ncccc2[C@H]1c1ccc(F)cc1"}
{"observed": "enzyme activity", "mode": "inhibitor", "tested at": "10 µM", "quantity": "remaining activity", "value": "97%", "SMILES": "CCN(CC)c1ccc(C2=NNC(=O)CC2C)cc1[N+](=O)[O-] (centres unmarked)"}
{"observed": "enzyme activity", "mode": "inhibitor", "tested at": "0.3 µM", "quantity": "inhibition", "value": "34%", "SMILES": "CCN(CC)CCNC(=O)c1c(C)[nH]c(/C=C2\\C(=O)Nc3ccc(F)cc32)c1C"}
{"observed": "enzyme activity", "mode": "inhibitor", "tested at": "1 µM", "quantity": "inhibition", "value": "6%", "SMILES": "COc1cc(-c2cc(-c3ccc(N4CCNCC4)cc3)cnc2C)cc(OC)c1OC"}
{"observed": "enzyme activity", "mode": "inhibitor", "tested at": "1 µM", "quantity": "inhibition", "value": "< 10%", "SMILES": "CCCS(=O)(=O)Nc1ccc(F)c(C(=O)c2c[nH]c3ncc(-c4ccc(Cl)cc4)cc23)c1F"}
{"observed": "cell-free assay", "method": "competition with immobilised ligand", "tested at": "1 µM", "quantity": "remaining binding", "value": "66%", "SMILES": "Cc1c(NC(=O)c2cc(C(N)=O)nc3cc(F)ccc23)c(C(F)(F)F)nn1Cc1ccc(C#N)cc1"}
{"observed": "cell-free assay", "tested at": "0.5 µM", "quantity": "remaining signal", "value": "99.1%", "SMILES": "N#CCCc1ccc2c(c1)-c1[nH]c3ccc([N+](=O)[O-])cc3c1CC(=O)N2"}
{"observed": "enzyme activity", "mode": "inhibitor", "method": "radiometric", "tested at": "1 µM", "quantity": "remaining activity", "value": "76%", "SMILES": "CC(C)(C)c1nc2c(s1)c1nc(N)ncc1c1ccc(NS(=O)(=O)c3c(F)cccc3F)c(F)c12"}
{"observed": "enzyme activity", "mode": "inhibitor", "tested at": "0.1 µM", "quantity": "activity vs control", "value": "127%", "SMILES": "Cc1cc(NC(=O)c2cccc3cc(-c4cccc5[nH]nc(N)c45)ccc23)ccc1F"}
{"observed": "cell-free assay", "method": "competition with immobilised ligand", "tested at": "1 µM", "quantity": "remaining binding", "value": "100%", "SMILES": "O=C(NS(=O)(=O)c1ccc(NCC2CCOCC2)c([N+](=O)[O-])c1)c1ccc(N2CCN(Cc3ccc(C(F)(F)F)cc3-c3ccc(Cl)cc3)CC2)cc1Oc1cnc2[nH]ccc2c1"}
{"observed": "enzyme activity", "mode": "inhibitor", "tested at": "1 µM", "quantity": "inhibition", "value": "3%", "SMILES": "COc1cc2ncnc(Nc3ccc(Oc4ccccc4)c(C)c3C)c2cc1OC"}
{"observed": "cell-free assay", "method": "competition with immobilised ligand", "tested at": "1 µM", "quantity": "remaining binding", "value": "100%", "SMILES": "O=C(N1CCS(=O)(=O)CC1)N1C[C@H](c2ccc(OC(F)(F)F)cc2)C[C@H](c2nc(C3CC3)no2)C1"}
{"observed": "enzyme activity", "mode": "inhibitor", "method": "radiometric", "tested at": "1 µM", "quantity": "remaining activity", "value": "125%", "SMILES": "Cc1cnc(NC2CCOCC2)nc1-n1cnc(C(=O)NC(CN)c2cc(F)cc(Cl)c2)c1 (centres unmarked)"}
{"observed": "cell-free assay", "tested at": "23.5 nM", "quantity": "remaining signal", "value": "29%", "SMILES": "Cc1ccc(C(=O)Nc2ccc(CN3CCN(C)CC3)c(C(F)(F)F)c2)cc1C#Cc1cnc2cccnn12"}
{"observed": "enzyme activity", "mode": "inhibitor", "tested at": "10 µM", "quantity": "inhibition", "value": "63%", "SMILES": "Cc1ccc(Nc2nccc(N(C)c3ccc4c(C)n(C)nc4c3)n2)cc1S(N)(=O)=O"}
{"observed": "enzyme activity", "mode": "inhibitor", "tested at": "5 µM", "quantity": "remaining activity", "value": "96.1%", "SMILES": "O=C(Nc1cnn(-c2csc(C(=O)NC3COC3)c2)c1)Nc1c(F)cccc1Cl"}
{"observed": "cell-free assay", "method": "competition with immobilised ligand", "tested at": "1 µM", "quantity": "remaining binding", "value": "100%", "SMILES": "O=C(NCc1ncc(C(F)(F)F)cc1Cl)c1ccc2c(c1)C1(CCS(=O)(=O)CC1)[C@@H](C1CC1)N2S(=O)(=O)c1ccc(F)cc1"}
{"observed": "cell-free assay", "tested at": "0.5 µM", "quantity": "remaining signal", "value": "107%", "SMILES": "Clc1ccc(Nc2nnc(Cc3ccncc3)c3ccccc23)cc1"}
{"observed": "enzyme activity", "mode": "inhibitor", "method": "radiometric", "tested at": "1 µM", "quantity": "remaining activity", "value": "100%", "SMILES": "COc1cc(Nc2cnc(C#N)c(O[C@H](C)CN(C)C)n2)ncc1-c1cnn(C)c1"}
{"observed": "enzyme activity", "mode": "inhibitor", "tested at": "10 µM", "quantity": "remaining activity", "value": "100%", "SMILES": "Cc1sc(C(=O)NC2COC2)cc1-n1cc(NC(=O)Nc2c(F)cccc2Cl)cn1"}
{"observed": "cell-free assay", "method": "competition with immobilised ligand", "tested at": "1 µM", "quantity": "remaining binding", "value": "100%", "SMILES": "O=C(O)[C@H]1[C@H](Cn2nnc3ccccc3c2=O)CC[C@@H]1C(=O)c1ccc(OCCC2CCOCC2)cc1"}
{"observed": "enzyme activity", "mode": "inhibitor", "tested at": "10 µM", "quantity": "remaining activity", "value": "131%", "SMILES": "Oc1cccc(-c2nc(N3CCOCC3)c3oc4ncccc4c3n2)c1"}
{"observed": "cell-free assay", "method": "competition with immobilised ligand", "tested at": "1 µM", "quantity": "remaining binding", "value": "92%", "SMILES": "CO[C@@H](C)c1c(Nc2ccc([C@@H](N(C)C(=O)C3CCS(=O)(=O)CC3)C(F)(F)F)cc2)cnc2cc(Cl)nn12"}
{"observed": "cell-free assay", "tested at": "0.5 µM", "quantity": "remaining signal", "value": "11.8%", "SMILES": "COc1cc(Nc2c(C#N)cnc3cc(OCCCN4CCN(C)CC4)c(OC)cc23)c(Cl)cc1Cl"}
{"observed": "cell-free assay", "method": "competition with immobilised ligand", "tested at": "1 µM", "quantity": "remaining binding", "value": "90%", "SMILES": "O=C1NC(c2ccccn2)Sc2ccccc21 (centres unmarked)"}
{"observed": "cell-free assay", "tested at": "0.5 µM", "quantity": "remaining signal", "value": "100%", "SMILES": "C#Cc1cccc(Nc2ncnc3cc(OCCOC)c(OCCOC)cc23)c1"}
